Here are results for two compounds from ChEMBL document CHEMBL4339200, “Structure-based Discovery of Phenyl (3-Phenylpyrrolidin-3-yl)sulfones as Selective, Orally Active RORγt Inverse Agonists” (ACS Med Chem Lett, 2019).

Data set [1] concerns the target T1, Nuclear receptor subfamily 1 group I member 2 (Homo sapiens, UniProt O75469).
T1 sequence (O75469 whole entry): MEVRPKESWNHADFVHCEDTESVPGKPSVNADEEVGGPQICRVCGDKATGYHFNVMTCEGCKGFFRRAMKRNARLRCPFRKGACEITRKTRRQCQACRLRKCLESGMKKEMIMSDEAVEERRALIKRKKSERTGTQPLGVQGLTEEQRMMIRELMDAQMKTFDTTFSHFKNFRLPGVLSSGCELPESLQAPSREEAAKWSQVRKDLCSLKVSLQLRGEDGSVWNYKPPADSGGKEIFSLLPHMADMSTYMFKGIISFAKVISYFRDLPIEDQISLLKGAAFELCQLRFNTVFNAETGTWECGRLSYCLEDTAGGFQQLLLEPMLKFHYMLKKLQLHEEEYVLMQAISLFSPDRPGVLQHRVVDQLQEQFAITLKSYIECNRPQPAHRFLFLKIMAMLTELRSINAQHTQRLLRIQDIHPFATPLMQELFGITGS
Description: Transactivation of PXR in human HepG2 cells. It is filed as ADME, cell-based.

Data set [2] is described as follows: Permeability in human Caco2 cells. It is filed as ADME, cell-based. The following applies: Caco-2, read-out: permeability. A digest of the protocol:
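Caco-2 monolayer permeability, reported as permeation coefficient in nm/s; an efflux ratio was also determined.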

Data set [3] has as its target T2, Oxysterols receptor LXR-alpha (Homo sapiens, UniProt Q13133).
T2 sequence (Q13133 whole entry): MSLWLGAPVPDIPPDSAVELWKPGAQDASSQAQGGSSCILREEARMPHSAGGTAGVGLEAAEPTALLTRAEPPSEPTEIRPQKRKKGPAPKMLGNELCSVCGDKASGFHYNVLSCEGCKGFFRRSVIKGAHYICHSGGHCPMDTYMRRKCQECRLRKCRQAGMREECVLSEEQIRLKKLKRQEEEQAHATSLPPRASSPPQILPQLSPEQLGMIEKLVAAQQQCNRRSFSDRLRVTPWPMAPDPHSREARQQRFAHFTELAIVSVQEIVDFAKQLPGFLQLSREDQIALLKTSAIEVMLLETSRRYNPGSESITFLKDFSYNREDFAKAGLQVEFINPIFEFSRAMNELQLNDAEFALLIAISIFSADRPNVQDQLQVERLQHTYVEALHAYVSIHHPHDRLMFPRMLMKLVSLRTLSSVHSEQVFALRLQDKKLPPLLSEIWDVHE
Briefly: Agonist activity at LXRalpha (unknown origin) expressed in African green monkey CV1 cells. It is filed as cell-based.

The next data set has as its target T3, PXR (NR1I2) (Homo sapiens, UniProt O75469).
T3 sequence (O75469 whole entry): T1 sequence (O75469 whole entry)
Description: Transactivation of PXR in human HepG2 cells relative to rifampicin. It is filed as ADME, cell-based. Conditions: read-out: %max.

Data set [4] has as its target T4, Oxysterols receptor LXR-beta (Homo sapiens, UniProt P55055).
T4 sequence (P55055 whole entry): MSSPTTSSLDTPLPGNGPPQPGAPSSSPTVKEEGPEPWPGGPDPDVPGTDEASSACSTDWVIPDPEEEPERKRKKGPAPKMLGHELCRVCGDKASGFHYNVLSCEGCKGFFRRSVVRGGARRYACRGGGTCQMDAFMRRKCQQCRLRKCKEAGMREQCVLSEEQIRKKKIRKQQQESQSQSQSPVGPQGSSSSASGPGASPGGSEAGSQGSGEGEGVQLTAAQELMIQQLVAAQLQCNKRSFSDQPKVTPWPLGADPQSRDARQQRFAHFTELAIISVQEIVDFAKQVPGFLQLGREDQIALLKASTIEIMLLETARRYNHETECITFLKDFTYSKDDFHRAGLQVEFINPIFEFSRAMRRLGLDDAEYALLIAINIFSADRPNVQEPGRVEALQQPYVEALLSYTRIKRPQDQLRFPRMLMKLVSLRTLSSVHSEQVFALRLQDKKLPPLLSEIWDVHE
Description: Agonist activity at LXRbeta (unknown origin) expressed in African green monkey CV1 cells. It is filed as cell-based.

For data set [5], the target named is T5, Oxysterols receptor LXR-beta (Homo sapiens) (UniProt P55055).
T5 sequence (whole entry): T4 sequence (P55055 whole entry)
Description: Agonist activity at LXRbeta (unknown origin) expressed in African green monkey CV1 cells relative to T0901317. It is filed as cell-based.

The target of data set [6] is T6, Oxysterols receptor LXR-alpha (Homo sapiens) (UniProt Q13133).
T6 sequence (whole entry): T2 sequence (Q13133 whole entry)
Briefly: Agonist activity at LXRalpha (unknown origin) expressed in African green monkey CV1 cells relative to T0901317. It is filed as cell-based.

In the case of `O=C(O)[C@H]1CC[C@H](C(=O)N2CC[C@](c3ccc(C(O)(C(F)(F)F)C(F)(F)F)cc3)(S(=O)(=O)c3ccc(F)cc3)C2)CC1`, the EC50 in data set [1] was > 50000 nM; in data set [3], > 3750 nM; in data set [4], > 7500 nM. For the same compound, in data set [2], the Papp was < 1.5 ×10⁻⁶ cm/s. In addition, at PXR (NR1I2), the Emax is 11%.
On to `COC(=O)N1CCC(c2ccc(C(O)(C(F)(F)F)C(F)(F)F)cc2)(S(=O)(=O)c2ccc(F)cc2)C1` (racemic), for which the values for the EC50 in data set [3] and in data set [4] were 408 nM and 1900 nM, respectively. Further, the results for the %max in data set [5] and in data set [6] were 39% and 62%, respectively.
